The labels stand for the following.
B1: tRNA (parent)
chain: GUUCCGUUGGCGUAAUGGUAACGCGUCUCCCUCCUAAGGAGAAGACUGCGGGUUCGAGUCCCGUACGGAACG

Variants at the floor of the assay were thinned out.

The variants in this data set derive from B1. The experiment in a line: yeast fitness relative to wild type (ratio to wild type); higher = fitter; tRNA-Arg(CCU), competitive growth, 37 C, YPD. A digest of the protocol: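 Start and end populations of a pooled competition were compared by 100-nucleotide paired-end sequencing of gene amplicons. The Saccharomyces cerevisiae strains carried tRNA-Arg(CCU) gene variants at the native genomic locus, synthesised with a 3% per-site mutation rate at 69 sites, and competed in YPD at 37°C for 24 hours in six parallel replicates. Darwinian fitness relative to wild type was based on the change in genotype frequencies. Genotypes required ≥ 100 starting reads, and estimates < 0.5 were set to 0.5.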
Turning to G6C U8C G25A C34U A43U, the yeast fitness was ≤ 0.5. For the variant G6C U19A, the yeast fitness stood at 0.78. As to U7A A20G G23A C24U U35A C60A A69C, the yeast fitness is 0.548.

As for U7A C22A C24U A36U, the yeast fitness was ≤ 0.5. As for G6C G44C, the figure is 0.853; as for G6C G9A A21U U28C U35G A36C A65G C66A, ≤ 0.5; as for G6C G18C C22U C34G A36U C49A A57C C66U, ≤ 0.5. In the case of G6C G10A U16G C24U G50C C55U it was ≤ 0.5; in that of G6C U19A G38C C55A, ≤ 0.5; in that of G6C G58C C61A, 0.528. As for U7A A21G C30G A36G, the yeast fitness is ≤ 0.5. As for U7A A70G, the figure is 0.829; as for U7A A70U, 0.689. Take G6C C61U: the yeast fitness stood at 0.726. As for G6C C61G, the figure is 0.675; as for U7A A20C G50A, ≤ 0.5; as for G6C U26C, 0.959. In the case of G6C U26A it was 0.641; in that of G6C U26G, 0.721; in that of G6C G17A A37G C60G A70U, ≤ 0.5.

As to G6C G68A, the yeast fitness was 0.662. Turning to G6C U16A C30A A69U, the yeast fitness was ≤ 0.5. As for G6C G25A C27G A57U, the yeast fitness is ≤ 0.5. As for U7A A14U G68A, the figure is ≤ 0.5; as for U7A A21C U32C, ≤ 0.5. For U7A A37G A40G A43G G52C U59G C66U A69U, the yeast fitness is ≤ 0.5. As for G6C G12A A21G C66U, the figure is ≤ 0.5; as for U7A C22U U26C A40G A43U C49A, ≤ 0.5.

Take G6U U32C: the yeast fitness stood at 0.766. For U7A A20G G23A U26G, the yeast fitness amounted to 0.548.

In the case of G6C G51C, the yeast fitness was 0.596. In the case of G6C G10A A14C U16A C27U C33U it was ≤ 0.5; in that of U7A A37G A40G A43G G52C U59G, 0.556. For the variant G6C U7G U16G A43G A65C, the yeast fitness was determined as 0.805. In the case of U7A A42U it was 0.696.

As for U7A A37G A40G A69U, the yeast fitness was ≤ 0.5. As for G6C G38C G68A A70U, the figure is ≤ 0.5; as for U7A A40U A43C, 0.656.

For the variant G6C G51C A65C, the yeast fitness worked out at 0.579. As to G6C U7C G23C C24A C49U C60A, the yeast fitness was ≤ 0.5. Consider G6C U64G, for which the yeast fitness came to 0.63.

G6C U64C: the yeast fitness is 0.87. As for U7A A20G A43C A57U, the yeast fitness was ≤ 0.5. Turning to U7A A43G G51C, the yeast fitness turned out to be 0.537.

For G6C U7G U19A C27G G67U, the yeast fitness is ≤ 0.5. In the case of U7A C11G U28G U32A G38C, the yeast fitness was ≤ 0.5. In the case of U7A A20G C61A it was 0.616. For G6C G12A C27U G39C G63A, the yeast fitness is ≤ 0.5. In the case of G6C G9C U54C it was 0.603; in that of G6C U8C C49U A65U, ≤ 0.5; in that of U7A A21C U54C, ≤ 0.5. As to G6C C66A, the yeast fitness is 0.927. In the case of G6C C66U, the yeast fitness turned out to be 1.01.

As to G6U C27G, the yeast fitness was 0.545. In the case of U7A A21C C29U A37G A57G it was ≤ 0.5; in that of U7A A43C, 0.824; in that of U7A, 0.826. G6C U8C G41A A42C G50C A70G: the yeast fitness was ≤ 0.5. As for U7A A14C A42G A57U, the yeast fitness was ≤ 0.5.

For the variant U7A A14U C31G, the yeast fitness was ≤ 0.5. For the variant G6C G17A A36G C60U G63C, the yeast fitness was ≤ 0.5. In the case of G6C U8C C49U it was 0.531. On to U7A A20G G23A U26G A69C, for which the yeast fitness is ≤ 0.5. Take U7A A21C U26A C30A A45G G52A: the yeast fitness came out at 0.547. In the case of G6U C34U, the yeast fitness amounted to 0.573. Regarding U7A A36U A45G U47A G68A, the yeast fitness was ≤ 0.5.

Take G6C U28C C46U A69G: the yeast fitness is ≤ 0.5.

For G6C G18C C22U C34G A36U A57C C66U, the yeast fitness is ≤ 0.5. As to G6C G10A C27A, the yeast fitness was 0.586. U7A A21U G51C C62U: the yeast fitness was 0.816. As for G6C U16G C62U, the figure is 0.532; as for G6C U26C U64A, ≤ 0.5; as for G6C U8C G58C G67A, ≤ 0.5. As for G6C U53C C62U, the figure is 0.589; as for U7A A21C A45G, 0.571; as for U7A A14U C22U C27A C33U A45C U53C A69C, 0.632. For G6C G10C C29U C30G A45U, the yeast fitness is ≤ 0.5. Consider G6C U7G C24G C34U U53C C55G C62A, for which the yeast fitness was ≤ 0.5. In the case of G6C U54G it was 0.587; in that of G6C U54C, 0.898. Consider G6C U7G U16G A43G, for which the yeast fitness was determined as 0.707. In the case of G6C U16A G23C U64A, the yeast fitness was ≤ 0.5.

Turning to U7A C24U U54C A69U, the yeast fitness was ≤ 0.5. In the case of U7A A15C C55G it was ≤ 0.5. With U7A A42G C46G A65C, the yeast fitness was determined as 0.66. As for U7A C24U C33A A65U, the figure is 0.58.

As for G6C G18A G23A C30U C33U A65G, the yeast fitness worked out at 0.536. As for G6C U13C, the figure is 0.823; as for U7A C22U U54C C66U G68C A69U, 0.567; as for G6C G51C A57G C61U A65C, ≤ 0.5. For G6C G10C A40G A42U, the yeast fitness is ≤ 0.5.

As for U7A C24U, the yeast fitness turned out to be 0.669. With G6C U7G G17C, the yeast fitness stood at 0.525.

Turning to U7A A15C G23C C27U G56A C61A, the yeast fitness is 0.602. Regarding G6C G67A, the yeast fitness came out at 0.874. In the case of G6C G67C it was 0.75; in that of G6C G67U, 0.844; in that of U7A A14G A21C U47A G48A, ≤ 0.5.

Regarding U7A A65U A70G, the yeast fitness turned out to be 0.677. As for U7A A45C G68A, the figure is ≤ 0.5; as for G6C G9A G48C G51C U53A C66A, ≤ 0.5. In the case of G6C U13G G18A C55G it was ≤ 0.5.

Take G6C G41C C49G: the yeast fitness is 0.544.

For the variant G6C U8G U19G C33A A42C G58A, the yeast fitness is ≤ 0.5. As to U7A A37C A43C A65G, the yeast fitness is ≤ 0.5. In the case of G6C U53A C61U it was ≤ 0.5. Turning to U7A C22A G52A G58A, the yeast fitness was ≤ 0.5. U7A A15G G23A C27A U28C C29G C61A: the yeast fitness is ≤ 0.5. In the case of G6C C62A G67C it was ≤ 0.5; in that of U7A A20C G67C, ≤ 0.5.

As to G6U U7C A70C, the yeast fitness is ≤ 0.5. In the case of U7A C22A C29A G44C it was ≤ 0.5; in that of U7A A21U G38C A45G U59A, ≤ 0.5.

U7A C22G: the yeast fitness was found to be 0.669. In the case of G6C U35A it was 0.876; in that of G6C G18C A21G A40U C49U C61U A70G, 0.564; in that of G6C U13C C33U A42C C60U A69G, 0.665. In the case of G6C G17A C30U A42C it was 0.63; in that of G6U U8C, 0.769. As for G6C U47G, the figure is 0.588; as for G6C U47C, 1.01. With U7A A40U G67A, the yeast fitness was ≤ 0.5. As for G6C U13G C55G, the figure is 0.659; as for G6C G25A C27G U59A U64G, ≤ 0.5. As for U7A A36G A40U C46G, the figure is ≤ 0.5; as for G6U C34U C61U, ≤ 0.5; as for U7A C11A C30A, ≤ 0.5. For G6C G17A C24A U32C, the yeast fitness is ≤ 0.5.

Turning to G6C G12A C30G A36U A42C, the yeast fitness was ≤ 0.5. As for G6C U8C C66U, the figure is 0.73.

With G6C U13G G18A U54C C55A, the yeast fitness was ≤ 0.5. As for G6C G12A C31A A43G, the figure is ≤ 0.5. As for G6C G12A G51A, the figure is 0.538; as for U7A C24G A69U, ≤ 0.5. For the variant G6C C66A A70U, the yeast fitness was 0.538. In the case of G6C U53C C62U C66U it was ≤ 0.5; in that of G6C U16G U35A G51C, ≤ 0.5. In the case of G6C U7C C31A it was ≤ 0.5; in that of U7A C22G G38C C60U, ≤ 0.5.

For the variant U7A A65C A69C, the yeast fitness is ≤ 0.5.

As to G6C U47A G51C A65G, the yeast fitness came out at 0.644. With G6C U7A C27U, the yeast fitness was ≤ 0.5. As for G6C G10A U16G C31A, the figure is ≤ 0.5; as for G6C G17A A36U G58C, ≤ 0.5; as for U7A A14C G25A C30G C61U, ≤ 0.5. In the case of U7A A20C it was 0.733; in that of U7A A20G, 0.713; in that of U7A A57U U59A A69C, 0.702. As for U7A C27A A65U, the figure is 0.603.

On to U7A C11G C27U A37C G51C, for which the yeast fitness was ≤ 0.5.

On to U7A A21U A42G C55U A70C, for which the yeast fitness was ≤ 0.5. In the case of G6C U8C U54C G58A it was ≤ 0.5.

For the variant U7A A42C C62U, the yeast fitness is ≤ 0.5.

For G6U A65C, the yeast fitness worked out at 0.799.

As for G6C G18C C22U, the yeast fitness was 0.548. As for G6C G17C C31G A36G U59C, the figure is 0.599; as for G6C U8C G48A, 0.664. As for G6C U47A G51C, the figure is 0.525; as for G6C G23C C24A, 0.585; as for G6C U19A A20U C22G U28C C34A G52A, ≤ 0.5. Regarding U7A A14G C31U A43C C46U G63C C66U, the yeast fitness is ≤ 0.5.

Regarding G6C G17A C24A U32C A45C C60A, the yeast fitness is ≤ 0.5. As for G6C U53G, the yeast fitness worked out at 0.519. In the case of G6C G23C C24U G68A it was 0.689; in that of G6C G50C U53C C55U, ≤ 0.5; in that of G6C G50A G67A, 0.606. On to G6C U16G C27U C60G, for which the yeast fitness amounted to 0.582.
